This is a sample that favours compounds with a hit; in the whole collection about 1.8% have one here.
SIAE primary: inhibitors of human sialic acid acetylesterase SIAE. 370,000 tested, 0.69% active. inhibition, % at 9.66 µM. SIAE FP-Rh probe binding, fluorescence polarization. Q9HAT2;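 active = inhibition above a cutoff: mean of compounds within the control limits plus 3 SD of those, cut at about 17% in these data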;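 note: 0% = plate median of compound wells and 100% = probe without SIAE protein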
Target sequence (Q9HAT2 whole entry, looked up): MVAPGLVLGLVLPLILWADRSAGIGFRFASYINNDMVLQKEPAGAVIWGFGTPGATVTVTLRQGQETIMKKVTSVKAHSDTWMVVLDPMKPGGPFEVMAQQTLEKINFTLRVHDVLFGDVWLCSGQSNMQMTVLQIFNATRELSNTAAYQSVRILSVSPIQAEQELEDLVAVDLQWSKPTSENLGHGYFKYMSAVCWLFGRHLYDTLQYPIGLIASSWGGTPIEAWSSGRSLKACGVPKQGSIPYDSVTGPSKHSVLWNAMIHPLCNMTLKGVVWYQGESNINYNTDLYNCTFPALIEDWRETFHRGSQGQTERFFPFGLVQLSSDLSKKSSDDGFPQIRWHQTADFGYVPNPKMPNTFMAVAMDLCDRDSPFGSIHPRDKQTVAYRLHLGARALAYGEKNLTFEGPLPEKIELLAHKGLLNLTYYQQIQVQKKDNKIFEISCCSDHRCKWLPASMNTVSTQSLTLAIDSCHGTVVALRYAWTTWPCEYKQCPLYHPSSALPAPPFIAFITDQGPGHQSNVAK
TCR CD3 inh: human TCR-CD3 binding inhibition | TAMRA-labeled TCR probe fluorescence, biochemical | inhibition, % at 9.4 µM | 360,000 tested, 0.37% active; in the data active = inhibition above about 19%;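 note: recombinant mutant TCR 2C K166C tagged with TAMRA read by polarization; 0% = receptor in buffer alone and 100% = receptor with positive control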
HTRA1 inh: HTRA1 (human) protease inhibition; Q92743; recombinant HTRA1, FP-rhodamine activity-based probe, fluorescence polarization; inhibition, % at 5.96 µM; 340,000 tested, 0.5% active; AID 504803; in the data active = inhibition above about 36%;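 note: 0% = enzyme with DMSO and 100% = wells lacking enzyme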
ABHD4 inh: inhibitors of mouse ABHD4 | Q8VD66 | purified mABHD4, FP-Rh probe fluorescence polarization | inhibition, % at 8.92 µM | 370,000 tested, 0.54% active | AID 720543;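 active = inhibition exceeding the mean over every tested compound plus 3 SD, cut at about 30% in these data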;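 note: 0% = plate median of compound wells and 100% = S159A mutant with DMSO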
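Doses – 8.92 µM, single dose · Material – wild-type mouse ABHD4 protein · Replication – single well per compound (singlicate) · Measure – percent inhibition of probe binding, normalized to plate controls · Schedule – 45 min compound pre-incubation plus 60 min probe step, 25 °C · Detection – fluorescence polarization with parallel and perpendicular emission, 525/598 nm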
ARNT TACC3 PPI: ARNT/TACC3 interaction disruption; AlphaScreen His-ARNT PAS-B/GST-TACC3 binding, luminescence; TACC3 fragment carries E629A point mutation; inhibition, % at 9.99 µM; 390,000 tested, 0.66% active;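 active = mean inhibition of replicates at least 50% and at least half of replicates each reaching 50%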;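 note: 0% = complete ARNT plus TACC3 wells and 100% = ARNT alone without TACC3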
* = called active by the depositor; nt = no result shown; + = active, no number.

SMILES | SIAE primary | TCR CD3 inh | HTRA1 inh | ABHD4 inh | ARNT TACC3 PPI
C[C@H](CO)N1C[C@H](C)[C@H](CN(C)S(C)(=O)=O)Oc2cc(C#CC3CC3)ccc2S1(=O)=O | nt | nt | nt | nt | -7
CCN1[C@@H]2c3ccc(-c4ccccc4F)c(=O)n3C[C@H]1[C@H](CO)[C@H]2C(=O)NCCOC | nt | nt | nt | nt | -15
O=C(/C=C/c1cccs1)N1CCC2(CC1)Oc1ccc(Cl)cc1C(=O)C21CC(c2ccccc2)=NO1 (stereo unspecified) | -6 | 4 | -24 | -6 | 24*
C/C(=N\NC(=O)c1ccncc1)c1cc2ccccc2oc1=O | 7 | 6 | 11 | -2 | nt
O=[N+]([O-])c1cc(CN2CCCC2)c2cccnc2c1O | nt | nt | 54* | nt | 77*
CC(=NNC(=S)N1CCN(c2ccccn2)CC1)c1nccs1 | nt | nt | 4 | nt | 66*
O=C(c1cccnc1)N1C[C@@H]2[C@H](c3ccccc31)[C@H](CO)N2C(=O)Nc1ccc(F)cc1 | nt | nt | nt | nt | -1
O=C(Nc1cccnc1)c1ccc2nc(-c3ccccc3)c(-c3ccccc3)nc2c1 | -9 | -5 | -35 | -14 | 8
CCCC1C2CN(C(C)C)CC=C2C(C#N)=C(N)C1(C#N)C#N (stereo unspecified) | 24* | 11 | 11 | 13 | nt
CNC[C@H]1Oc2cc(C#CCC(C)C)ccc2S(=O)(=O)N([C@H](C)CO)C[C@@H]1C | nt | nt | nt | nt | -5
O=C(CSc1ccc2nnc(-c3ccccn3)n2n1)N1CCN(c2ccccc2)CC1 | -1 | 2 | 1 | 2 | 67*
O=CN1CCN(C(C(=O)NC2CCCCC2)c2cc3c(cc2[N+](=O)[O-])OCO3)CC1 (stereo unspecified) | 2 | 2 | 6 | 4 | 3
CCSc1nnc(NC(=O)c2cccnc2Cl)s1 | 2 | 5 | 1 | 1 | -1
CCC(=O)NC1=C(NC(C)c2ccccc2)C(=O)c2ccccc2C1=O (stereo unspecified) | 5 | 0 | -3 | -1 | 5
Cc1cc2c(cc1S(=O)(=O)N1CCN(c3ccccc3)CC1)OCC(=O)N2 | 1 | 0 | 5 | 0 | -4
O=S(=O)(N[C@@H]1CC[C@@H](CCn2cc(-c3cccc(F)c3)nn2)O[C@@H]1CO)c1ccccc1 | nt | nt | nt | nt | 2
O=C(N/N=C/c1sc2ccccc2c1O)c1ccccc1 | nt | nt | 29 | nt | 61*
O=C(Nc1ccc(N2CCCC2)cc1)C(Cl)c1ccccc1 (stereo unspecified) | nt | nt | 35 | nt | +
COc1ccc(NC(=O)Nc2ccc3c(c2)C(=O)N([C@H](C)CO)C[C@@H](C)[C@@H](CN(C)C(=O)CCCN(C)C)OCCCC[C@@H](C)O3)cc1 | nt | nt | nt | nt | 0
Cc1ccc(S(=O)(=O)N2CCOCC2)cc1C(=O)Nc1nc(-c2ccccn2)cs1 | 3 | 4 | 8 | 2 | 75*
CCCc1nc2ccccc2c(=O)n1/N=C/c1ccccc1O | 1 | 10 | 1 | -3 | 57*
CN1C(=O)c2cc(NC(=O)c3cccs3)ccc2OC[C@H]2O[C@@H](CC(=O)O)CC[C@H]21 | nt | nt | nt | nt | -2
O=C(C[C@H]1CC[C@H]2[C@@H](COC[C@@H](O)CN2S(=O)(=O)c2ccc(Oc3ccccc3)cc2)O1)NCCN1CCCCC1 | nt | nt | nt | nt | 10
COc1cc(C2Nc3cccc4cccc(c34)N2)ccc1O | 54* | -10 | 21 | 0 | 4
CO[C@H]1CN(C)C(=O)c2cc(NS(=O)(=O)c3cccc(F)c3)ccc2OC[C@H](C)NC[C@@H]1C | nt | nt | nt | nt | -3
CCc1sc(C(=O)Nc2nc(-c3ccccn3)cs2)cc1C | nt | nt | 10 | nt | 63*
O=C1c2cc(Br)ccc2N(Cc2ccc(Br)cc2)S(=O)(=O)C1c1cc(Cl)c(Cl)cc1[N+](=O)[O-] (stereo unspecified) | nt | nt | 53* | nt | nt
Cc1noc(C)c1NC(=O)Nc1ccc2c(c1)CC(=O)N([C@@H](C)CO)C[C@H](C)[C@@H](CN(C)S(=O)(=O)c1c(C)noc1C)O2 | nt | nt | nt | nt | -2

Compound activity: PubChem BioAssay, several laboratories
